KCNQ1 block: human KCNQ1 channel inhibition; hit rate 1.3% among 310,000; AID 2642; P51787; CHO-K1 KCNQ1, FluxOR thallium flux fluorescence; stronger effect = higher value; B-score at 10 µM;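 active = compounds whose thallium flux B-score, printed positive for inhibition, exceeds three library SD while starting fluorescence stays within three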;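 also: channel opened by potassium depolarization with thallium stimulus after 20 min compound exposure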
hERG protect: shields human hERG channel from block by proarrhythmic agents; activation (rescue from dofetilide block), less the hit threshold, % at 10 µM; CHO-hERG, FluxOR thallium flux, dofetilide IC70 present; AID 1511; hit rate 0.51% among 310,000; Q12809;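 active = activation above the mean of controls blocked by dofetilide plus 5 SD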;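 also: thallium influx through hERG after potassium depolarization seen as dye fluorescence rise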
KCNK9 inh: human KCNK9 channel inhibition. hit rate 1.2% among 310,000. Q9NPC2. HEK293 KCNK9, FluxOR thallium flux fluorescence; stronger effect = lower value. B-score at 10 µM. AID 488922;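 active = ratio B-score over 3 SD below the library mean, with starting fluorescence within 5 SD of its mean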;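 also: negative B-score means less thallium flux so channel inhibition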
KCNQ1 act: potentiates or activates the human KCNQ1 potassium channel. P51787. CHO-K1 KCNQ1, thallium flux FluxOR fluorescence; stronger effect = higher value. hit rate 0.35% among 310,000. B-score at 10 µM;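 active = fluorescence ratio B-score, a plate-corrected score, at least three library SD, with initial intensity B-score within 5 SD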
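assay system = CHO-K1 cells stably expressing KCNQ1 | medium = assay buffer, equal DMSO in all wells | timing = 37 °C overnight plating, 90-min dark dye load, 20-min compound pretreatment | measured by = kinetic FluxOR thallium fluorescence, 10-s 1-Hz baseline, 110-s post-stimulus read | measure = fluorescence change relative to baseline, converted to B score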
KCNK3 inh: human KCNK3 channel inhibition, primary screen; hit rate 0.84% among 340,000; CHO-KCNK3 thallium flux, FluxOR fluorescence; stronger effect = lower value; B-score at 10 µM; O14649;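 active = B-score under library mean minus 4 SD, starting fluorescence ratio at most library mean plus 5 SD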;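 also: more negative B-score means stronger inhibition of thallium flux through KCNK3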
Target sequence (O14649 whole entry, looked up): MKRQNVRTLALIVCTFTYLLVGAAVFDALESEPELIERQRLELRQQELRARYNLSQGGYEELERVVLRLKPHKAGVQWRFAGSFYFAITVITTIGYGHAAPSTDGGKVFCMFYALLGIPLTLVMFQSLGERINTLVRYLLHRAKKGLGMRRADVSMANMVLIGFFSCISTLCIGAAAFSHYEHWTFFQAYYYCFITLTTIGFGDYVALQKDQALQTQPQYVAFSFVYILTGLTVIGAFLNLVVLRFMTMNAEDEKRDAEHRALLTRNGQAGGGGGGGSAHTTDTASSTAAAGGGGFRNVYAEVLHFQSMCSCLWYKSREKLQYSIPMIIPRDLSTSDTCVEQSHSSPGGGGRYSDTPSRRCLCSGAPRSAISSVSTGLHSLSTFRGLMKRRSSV
An asterisk follows results filed as active; i = inactive; . = no result shown. Sampled rows, rich in hits. Any-hit rate of the full collection: about 3.1%.

SMILES	KCNQ1 block	hERG protect	KCNK9 inh	KCNQ1 act	KCNK3 inh
N=c1c2c(n(Cc3ccc(Br)cc3)c3c1CCC3)CCCC2	7*	-18.6	i	i	i
O=C(N/N=C/c1ccc(F)cc1)c1cccc(NC(=O)c2ccc(F)cc2)c1	i	-16.2	i	i	i
O=P(CCCO)(Cc1ccccc1)Cc1ccccc1	i	-4.3	i	i	i
O=C(Nc1nc(-c2ccc(Cl)cc2Cl)cs1)c1ccc(OCC2CCCO2)cc1 (stereo not drawn)	6*	-11.8	i	i	i
O=C(CN1c2cccc3cccc(c23)S1(=O)=O)Nc1ccc(F)c(F)c1F	.	.	.	.	-9.35*
CCOC(=O)c1c(-c2ccccc2)csc1NC(=O)CCN1C(=O)c2ccccc2C1=O	i	-13.7	i	i	i
C=C1CCN(c2ccc(C(=O)NCc3ccc(C)cc3)cc2[N+](=O)[O-])CC1	i	-10.5	i	14*	i
CC(C)(C)c1ccc(C(=O)NCc2ccc(Cl)cc2)cc1	i	-6.0	i	i	i
COc1ccc(C(=O)C(/C=N/O)=N/Nc2ccc(F)cc2)cc1	10*	-8.7	i	i	i
Cc1ccccc1NC(=O)C(=O)NNC(=O)COc1ccc2ccccc2c1	i	28.7*	i	49*	i
N#Cc1cn(CCOc2ccccc2F)c2ccccc12	i	-11.8	-7.53*	i	i
O=[N+]([O-])/C=C/c1c(OCc2ccccc2)ccc2ccccc12	i	2.3	-11.1*	i	i
CC(=O)Nc1ccc(NC(=O)CC(c2ccccc2)c2ccccc2)cc1	i	1.4	i	i	i
C[C@H](CO)N1C[C@H](C)[C@@H](CN(C)C(=O)Nc2ccc3c(c2)OCO3)Oc2c(NC(=O)Nc3ccc(C(F)(F)F)cc3)cccc2C1=O	.	.	.	.	i
CCCCSc1nc(NCc2ccco2)c2c3c(sc2n1)COC(C)(C)C3	6*	-18.5	i	i	i
NC(=O)C1CCCN(CC(O)COCc2ccc(Cl)cc2)C1 (stereo not drawn)	i	-2.4	i	i	i
O=C(OC1CCS(=O)(=O)c2sccc21)c1ccccc1 (stereo not drawn)	i	-7.1	i	i	i
Cn1c(N)c(C(=O)COC(=O)c2ccc3c(c2)C(=O)N(c2ccc(Cl)cc2)C3=O)c(=O)n(C)c1=O	i	-11.1	i	i	i
Cc1cccc(OCCSc2nncn2C)c1	i	9.8*	i	i	i
Cc1ccc([N+](=O)[O-])cc1NC(=S)NC(=O)c1ccco1	i	5.1*	i	i	i
O=[N+]([O-])c1ccc(/C=N/Nc2nc(N3CCCCCC3)nc(N3CCCCCC3)n2)o1	6*	-12.2	-6.99*	i	i
COc1ccccc1N1C(=O)C2C(C(=O)c3ccccc3)=NN(c3ccccc3)C2C1=O (stereo not drawn)	6*	-0.1	i	i	i
Oc1cccc(-c2nnc(-c3cccc(O)c3)nn2)c1	.	.	.	.	i
Cc1occc1C(=O)Nc1cccc([N+](=O)[O-])c1	i	8.6*	i	i	i
O=Cc1[nH]c2ccccc2c1N(C(=O)CCl)c1ccc([N+](=O)[O-])cc1	9*	-26.9	i	i	i
SMILES	KCNQ1 block	hERG protect	KCNK9 inh	KCNQ1 act	KCNK3 inh
COCC(=O)N/N=C(\C)CC(=O)NCc1ccco1	i	-3.2	i	i	i
Cc1cccc(NC(=O)c2ccc(NS(=O)(=O)c3cccc4cccnc34)cc2)c1	.	.	.	.	i
O=C(COc1ccccc1)N1CCN(S(=O)(=O)c2cccs2)CC1	i	-2.0	i	9*	i
CCOC(=O)c1sc2nc(C)[nH]c(=S)c2c1C	i	1.2	i	40*	i
C=CCSC(=C(C#N)C#N)c1cc2c([nH]1)CCCC2	8*	-13.8	i	i	i
CCOC(=O)Cn1nc(C(F)F)c(Br)c1C	i	-10.0	i	i	i
Cc1ccc(S(=O)(=O)N2CCCC2)cc1C(=O)NCCOc1ccccc1	.	.	.	.	i
Cn1ccs/c1=N\C(=O)Nc1cccc(C(F)(F)F)c1	i	-5.0	i	i	i
O=C(CSc1nncs1)Nc1nccs1	i	-12.2	i	i	i
O=c1cc(CNc2cc(C(F)(F)F)cc(C(F)(F)F)c2)nc2sccn12	i	-3.1	-7.4*	i	i
Oc1c(Br)cc(Br)cc1C=NCc1ccccc1	i	-19.4	i	22*	i
CCOc1ccc(CCNC(=O)CSCC(=O)Nc2ccc(OC)cc2)cc1OCC	.	.	.	.	i
Cc1cccc(C2NC(c3cccc(C)c3)C(C)C(=O)C2C)c1 (stereo not drawn)	i	-12.2	i	i	i
COCCNC(=O)c1ccccc1NC(=O)c1cccc([N+](=O)[O-])c1C	i	2.8	i	i	i
CCOc1ccc(-c2nnc(SCC(=O)N3CCNC3=O)o2)cc1	.	.	.	.	i
Cc1ccc2sc(N(CCCN(C)C)C(=O)c3ccc(S(=O)(=O)N(C)C4CCCCC4)cc3)nc2c1C	i	-23.7	i	i	i
COc1ccccc1NC(=O)c1ccc(NC(=O)CSc2ncn[nH]2)cc1	i	-7.6	i	i	i
CCSc1ccccc1C(=O)Nc1ccc([N+](=O)[O-])cc1OC	i	-24.4	i	i	i
Cc1ccsc1C1C(C#N)=C(N)N(N(C)C)C2=C1C(=O)CCC2 (stereo not drawn)	i	7.9*	i	i	i
O=C(N/N=C/c1cc([N+](=O)[O-])ccc1O)c1cc(-c2ccccc2)nc2ccccc12	7*	-6.5	i	i	i
CCCNC(=O)CN(C)CC(=O)Nc1ccccc1C#N	i	-18.7	i	i	i
OCCN(CCO)CC(O)COCCC12CC3CC(CC(C3)C1)C2 (stereo not drawn)	8*	-15.8	i	i	i
O=C(NC(=S)N1CCN(c2nc(-c3ccccc3)cs2)CC1)c1cncc(Br)c1	i	88.7*	i	56*	i

Compound activity: PubChem, Johns Hopkins Ion Channel Center
